We go through 23 molecules from ChEMBL document CHEMBL1150374, “Synthesis and anticonvulsant activity of aromatic tetramethylcyclopropanecarboxamide derivatives” (Bioorg Med Chem, 2008).

As usually defined, the ED50 is the midpoint of the dose-response relation. Lower therefore signals greater potency. In general, TD50 refers to the 50% point of the dose-response relation for the toxic effect studied. A lower TD50 goes with greater toxicity.

Calls of active or inactive are those of the source. The rule behind the calls is not given here. Bounds are passed on as bounds.

For data set [1], the system named is Mus musculus. Nature of the data set: Anticonvulsant activity against maximal electroshock-induced seizures in mouse model at 300 mg/kg, ip after 0.5 hrs. The data set is classed as functional, organism-based. Details: dose 300 mg/kg. An outline of the steps: (§1)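 Mice dosed intraperitoneally at 300 mg/kg, in a dosing volume of 0.01 mL per gram body weight. Seizure protection was scored at the stated time after dosing. Activity is expressed as the number of animals protected over the number tested.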

For data set [2], the system named is Mus musculus. Nature of the data set: Anticonvulsant activity against maximal electroshock-induced seizures in mouse model at 300 mg/kg, ip after 2 hrs. The data set is classed as functional, organism-based. Details: dose 300 mg/kg. An outline of the steps:
as §1

Data set [3] has as its system Mus musculus. Nature of the data set: Anticonvulsant activity against scMet-induced seizures in mouse model at 300 mg/kg, ip after 0.5 hrs. It counts as functional, organism-based. Details: dose 300 mg/kg. An outline of the steps: as §1
The test system of data set [4] is Mus musculus. Description: Anticonvulsant activity against scMet-induced seizures in mouse model at 300 mg/kg, ip after 4 hrs. It counts as functional, organism-based. Details: dose 300 mg/kg. The method in brief: as §1
Data set [5] deals with Rattus norvegicus. Nature of the data set: Anticonvulsant activity against maximal electroshock-induced seizures in orally dosed rat model. It counts as functional. Particulars: po. On the technique in general: In the maximal electroshock model the usual endpoint is tonic extension of the hind limbs.
Data set [6] has as its system Rattus norvegicus. Nature of the data set: Anticonvulsant activity against scMet-induced seizures in orally dosed rat model. It counts as functional. To be noted: po. An outline of the steps:
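Rats dosed orally in a volume of 0.04 mL per 10 g body weight. ED50 was determined with 95% confidence intervals by probit analysis.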

Data set [7] in a line: Toxicity in orally dosed rat by rotarod test. It counts as organism-based. To be noted: in vivo, po. The method in brief:
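Rats dosed orally in a volume of 0.04 mL per 10 g body weight. Dose was varied until four points were established between the level causing no minimal motor impairment in any animal and the level at which all animals were impaired. TD50 was derived with 95% confidence intervals by probit analysis.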

Data set [8] concerns Mus musculus. Nature of the data set: Anticonvulsant activity against maximal electroshock-induced seizures in mouse model at 300 mg/kg, ip after 4 hrs. It counts as functional, organism-based. Details: dose 300 mg/kg. The method in brief:
as §1

The species entered for data set [9] is Rattus norvegicus. Description: Protective index, ratio of TD50 for rat by rotarod test to ED50 for rat by MES test. It counts as functional. The method in brief:
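PI was calculated as TD50/ED50 from oral dosing in rats. Both values were derived by probit analysis.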
On the technique in general: Falling from the rotarod earlier than controls is read as motor impairment.

The species named for data set [10] is Mus musculus. Nature of the data set: Anticonvulsant activity against maximal electroshock-induced seizures in mouse model. The data set is classed as functional. An outline of the steps:
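Compounds given ip to mice at 100 or 300 mg/kg, dosed at 0.01 mL per gram body weight. Maximal electroshock seizures were tested at 0.5, 2 and 4 h after dosing. Activity is reported as animals protected over animals tested, with neurotoxicity scored alongside.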

For data set [11], the system named is Mus musculus. Nature of the data set: Anticonvulsant activity against scMet-induced seizures in mouse model at 100 mg/kg. The data set is classed as functional.

For the molecule `CC1(C)C(C(=O)Nc2ccc(S(N)(=O)=O)cc2)C1(C)C`, the outcome in data set [1], in [3] and in [4] was inactive. The result in [2] was Active. Moreover, the results for the ED50 in [5] and in data set [6] were 26 mg/kg and > 100 mg/kg, respectively. Besides, the TD50 in data set [7] was > 500 mg/kg.

Take `CC1(C)C(C(=O)NCCCc2ccccc2)C1(C)C`: the outcome in [1], in data set [8], in [3] and in data set [4] was inactive.

The molecule `CC1(C)C(C(=O)NC(N)=O)C1(C)C` [2,2,3,3-TETRAMETHYLCYCLOPROPANECARBONYLUREA] yielded an ED50 in data set [5] of 29 mg/kg.

Regarding `CONC(=O)C1C(C)(C)C1(C)C`, it took a dose of 35 mg/kg to reach the 50% effect level in [6] (ED50). Moreover, in data set [9], the PI is given as 10.

`CCCC(CCC)C(=O)NCc1ccc(S(N)(=O)=O)cc1`: it took a dose of 16 mg/kg to reach the 50% effect level in [10] (ED50).

On to `Cc1cccc(C)c1OCC(C)N` (stereo unspecified) [MEXILETINE], for which, in data set [10], it took a dose of 10 mg/kg to reach the 50% effect level (ED50).

For the molecule `CC1(C)C(C(=O)NCc2ccccc2)C1(C)C`, the outcome in data set [1] and in data set [3] was Active. In addition, the outcome in data set [8] and in [4] was inactive.

As to `CC1(C)C(C(=O)NC(=O)Nc2ccccc2)C1(C)C`, the result in [1], in data set [8], in data set [3] and in data set [4] was inactive.

The molecule `CCCC(CCC)C(=O)NCc1ccccc1` [VALPROYLBENZYLAMIDE] registered an Activity in data set [11] of 50%.

On to `NS(=O)(=O)Cc1noc2ccccc12` [ZONISAMIDE], for which the ED50 in data set [5] was 21 mg/kg; in [6] it was > 300 mg/kg. In [7], this molecule yielded a TD50 of 192 mg/kg.

For the molecule `CC1(C)C(C(=O)NCc2ccc(F)cc2)C1(C)C`, the outcome in [1], in [8], in data set [3] and in data set [4] was inactive.

For `CC1(C)C(C(=O)NCc2ccccc2Cl)C1(C)C`, the outcome in [1], in data set [8], in data set [3] and in data set [4] was inactive.

For `CC(=O)c1ccc(NC(=O)C2C(C)(C)C2(C)C)cc1`, the outcome in data set [1], in data set [3] and in [4] was inactive. Moreover, in data set [8], the result was Active.

Turning to `CC(C(O)c1ccccc1)N(C)C(=O)C1C(C)(C)C1(C)C` (stereo unspecified), the outcome in [1], in data set [8], in data set [3] and in data set [4] was inactive.

Regarding `CC1(C)C(C(=O)Nc2ccccc2)C1(C)C`, the outcome in data set [1], in data set [8], in data set [3] and in data set [4] was inactive.

As to `CC1(C)C(C(=O)Nc2cc(Cl)c(S(N)(=O)=O)cc2S(N)(=O)=O)C1(C)C`, the outcome in data set [1], in data set [8], in data set [3] and in data set [4] was inactive.

For `CC1(C)C(C(=O)NCCc2ccccc2)C1(C)C`, the result in data set [1], in [8] and in [4] was inactive. For the same molecule, the result in data set [3] was Active.

Take `CC1(C)C(C(=O)NCc2ccc(S(N)(=O)=O)cc2)C1(C)C`: the outcome in data set [1], in [3] and in [4] was inactive.

On to `CCCC(CCC)C(=O)O` [VALPROIC ACID], for which, in [6], the ED50 was 646 mg/kg.

In the case of `CC1(C)C(C(=O)NCCc2c[nH]c3ccccc23)C1(C)C`, the result in [1], in data set [8], in data set [3] and in [4] was inactive.

Consider `Cc1cccc(C)c1OCC(C)NC(=O)C1C(C)(C)C1(C)C` (stereo unspecified), for which the result in data set [1], in [8], in data set [3] and in data set [4] was inactive.

With `CC(NC(=O)C1C(C)(C)C1(C)C)c1ccccc1` (stereo unspecified), the result in data set [1], in data set [8], in [3] and in [4] was inactive.

Take `CC(CNC(=O)C1C(C)(C)C1(C)C)c1ccccc1` (stereo unspecified): the result in data set [1], in data set [8], in data set [3] and in data set [4] was inactive.
